Data from article PMC8451882 (British Journal of Clinical Pharmacology, 2021).
Several values for one entry are separate records, joined by “and”; a condition that tells them apart may be missing. Identical values can stand only once.

How the values were obtained:
metabolic enzyme = assay: In vitro enzymology studies, time-dependent metabolic enzyme inhibition; type: in vitro ADME; conditions: RO5459072 and its metabolites; data held on files at Roche
human P‐gp = human P‐gp (Homo sapiens, UniProt P08183); assay: In vitro P-gp transport studies; type: in vitro ADME; conditions: up to RO5459072 concentrations of 100 μM; data held on files at Roche
human P‐gp, sequence (P08183 whole entry): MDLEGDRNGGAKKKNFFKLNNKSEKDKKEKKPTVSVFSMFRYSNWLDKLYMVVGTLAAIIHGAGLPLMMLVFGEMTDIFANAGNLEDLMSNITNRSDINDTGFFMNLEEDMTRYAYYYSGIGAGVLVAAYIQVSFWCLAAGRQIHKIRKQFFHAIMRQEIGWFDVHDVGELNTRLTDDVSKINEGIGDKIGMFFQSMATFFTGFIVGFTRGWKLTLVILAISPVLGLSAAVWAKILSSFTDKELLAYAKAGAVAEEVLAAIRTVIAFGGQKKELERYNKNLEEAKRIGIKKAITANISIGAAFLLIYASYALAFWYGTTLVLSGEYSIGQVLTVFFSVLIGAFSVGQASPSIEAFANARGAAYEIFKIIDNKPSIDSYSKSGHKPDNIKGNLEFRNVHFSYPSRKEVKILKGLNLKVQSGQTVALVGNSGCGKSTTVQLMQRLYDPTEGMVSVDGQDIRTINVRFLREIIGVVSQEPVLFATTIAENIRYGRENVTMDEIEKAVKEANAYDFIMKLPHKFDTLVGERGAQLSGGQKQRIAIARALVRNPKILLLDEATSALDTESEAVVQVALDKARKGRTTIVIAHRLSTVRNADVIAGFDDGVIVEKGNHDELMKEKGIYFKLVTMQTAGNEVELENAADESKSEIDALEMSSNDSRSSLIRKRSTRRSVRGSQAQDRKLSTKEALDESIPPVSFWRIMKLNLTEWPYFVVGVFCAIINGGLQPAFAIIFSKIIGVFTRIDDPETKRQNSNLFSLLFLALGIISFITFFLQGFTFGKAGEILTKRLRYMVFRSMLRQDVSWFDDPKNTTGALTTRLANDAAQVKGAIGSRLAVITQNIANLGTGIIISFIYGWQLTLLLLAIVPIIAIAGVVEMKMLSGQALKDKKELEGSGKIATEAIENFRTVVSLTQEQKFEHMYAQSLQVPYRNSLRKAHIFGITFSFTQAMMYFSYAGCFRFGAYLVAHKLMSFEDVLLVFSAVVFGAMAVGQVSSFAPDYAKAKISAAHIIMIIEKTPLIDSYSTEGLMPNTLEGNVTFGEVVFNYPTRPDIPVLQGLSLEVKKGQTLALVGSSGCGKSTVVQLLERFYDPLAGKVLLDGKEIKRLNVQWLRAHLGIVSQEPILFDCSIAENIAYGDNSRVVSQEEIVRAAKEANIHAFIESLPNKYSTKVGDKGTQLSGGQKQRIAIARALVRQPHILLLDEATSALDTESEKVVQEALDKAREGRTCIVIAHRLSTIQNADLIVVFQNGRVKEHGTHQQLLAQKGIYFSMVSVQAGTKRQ

[1] = Excretion after intravenous dose in rats; type: in vivo; conditions: data held on files at Roche
[2] = Population compartmental PK model; type: in vivo, human
Method in brief: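 Pooled first-dose plasma concentrations (816 samples) from 39 healthy volunteers, SAD (fasted 1–600 mg; fed 100 mg) and MAD (fed 50–200 mg). Analysed in NONMEM 7.3 with ADVAN9 and first-order conditional estimation. 1- and 2-compartment models tested, with first-order absorption with or without lag time or transit compartments. IIV log-normal. Visual predictive checks used 500 simulations. Reported as estimate (% RSE).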

Single ascending dose = type: in vivo, human
Method in brief: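 SAD study in healthy volunteers: micronised drug in hard-gelatine capsules without excipients, given orally after an overnight fast of at least 8 h (1, 3, 30, 100, 300, 600 mg), or 100 mg after a high-fat high-calorie breakfast. Plasma (K3EDTA) sampled 0.5–48 h after dosing and assayed by LC-MS/MS (1.00–1000 ng/mL). Parameters derived by noncompartmental analysis.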

[3] = BCS/BDDCS classification and permeability; type: physicochemical
[4] = Safety and tolerability, MAD study; type: in vivo, human; conditions: healthy volunteers, doses up to 200 mg BID for 7 days
Method in brief: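 Single-centre, randomised, double-blind, placebo-controlled MAD study: 22 healthy men and women dosed with food, single dose on day 1, then BID (50, 100, 200 mg) or OD (100 mg) on days 3–9. Active and placebo assigned 6:3. Safety and tolerability assessed before and after dosing and at various time points.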

Solubility = type: physicochemical
[5] = Safety and tolerability, SAD study; type: in vivo, human; conditions: healthy volunteers, single oral dose up to 600 mg
Method in brief: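 First-in-human, single-centre, randomised, double-blind, placebo-controlled interleaved-cohort study: 17 healthy men and women in 2 cohorts with 4 periods each. Single oral doses from 1 to 600 mg given fasted, at least 14 days apart. Safety and tolerability assessed before and after dosing and at various time points.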

cathepsin‐S = assay: Inhibition of cathepsin-S enzyme activity throughout the dosing interval; type: in vivo, human; conditions: 50 mg dose
Multiple ascending dose = type: in vivo, human
Method in brief: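 MAD study in healthy men and women: oral doses of 50, 100 or 200 mg or placebo (6:3), given with food; first dose on day 1. Plasma (K3EDTA) sampled 0.5–48 h after the first dose. Test compound measured by liquid–liquid extraction and LC-MS/MS, calibration range 1.00–1000 ng/mL. Linearity judged from dose-normalised concentration–time profiles.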

[6] = interindividual variability, CV% (% RSE) [shrinkage]

Cn1cc(-c2ccc(S(=O)(=O)[C@@H]3C[C@@H](C(=O)NC4(C#N)CC4)N(C(=O)C4(C(F)(F)F)CC4)C3)c(C(F)(F)F)c2)cn1 [RO5459072]
time-dependent metabolic enzyme inhibition (metabolic enzyme): absence | saturability of human P-gp (human P‐gp): not saturable | fraction of dose found unchanged in the faeces [1]: 50% | CL/F, apparent total clearance ([2]; fasted and fed conditions, estimate (% RSE)): 9.38 (3.65) L h^−1 | kaFaPI, first-order absorption rate constant of the proximal intestine ([2]; fasted, doses > 3 mg (10 to 600 mg), estimate (% RSE)): 2.05 h^−1 and 2.05 (6.29) h^−1 | kaFaDI, first-order absorption rate constant of the distal intestine ([2]; fasted, doses > 3 mg, estimate (% RSE)): 0.065 h^−1 and 0.065 (9.31) h^−1 | apparent fraction of the total dose absorbed from the distal intestine ([2]; fasted, on average for doses between 10 and 600 mg): ~ 16% | IIV of D50 [2, 6]: 38.5% (27.3) [40.9%] CV% | IIV of FFaDI [2, 6]: 32.1% (38.9) [41.0%] CV% | IIV of Vc/F [2, 6]: 24.0% (15.0) [14.6%] CV% | IIV of kaFaPI for doses > 3 mg [2, 6]: 33.8% (13.8) [2.44%] CV% | IIV of kaFe [2, 6]: 39.2% (14.8) [4.21%] CV% | Tmax (Single ascending dose; both, human, plasma, oral, 100 mg, Tmax, fed): 5 h | half-life (Single ascending dose; both, human, plasma, oral, 600 mg, noncompartmental analysis apparent terminal half-life, fasted, highest doses between 100 and 600 mg): 780 to 960 min | increase in systemic exposure with dose (Single ascending dose; fasted, doses <10 mg): more than dose proportional | increase in systemic exposure with dose (Single ascending dose; fasted, doses >30 mg): less than dose proportional | Tmax delay fed versus fasted (Single ascending dose; fed later than fasted): approximately 1 hour | decrease of estimated average half-life by food (noncompartmental analysis) (Single ascending dose; fed versus fasted): approximately 4 hours | Biopharmaceutics Classification System class [3]: 2 | permeability [3]: highly permeable | tolerability [4]: tolerated similarly to placebo | solubility (Solubility): < 20 µg/mL | tolerability [5]: similarly tolerated to placebo | inhibition of cathepsin-S enzyme activity in average throughout the dosing interval (cathepsin‐S): about 93% | half-life (Multiple ascending dose; both, human, plasma, oral, average estimated terminal half-lives, fed, 50 mg, 100 mg, 200 mg doses): 480 to 600 min | PK linearity (Multiple ascending dose; fed condition from 50 to 100 mg): linear
